Laboratory results published in ChEMBL document CHEMBL4689842, “EUbOPEN Chemogenomics Library wave 1” (2021).

System: U2OS
Test: Multiplex assay against U2OS
Assay type: toxicity, cell-based
Conditions: human
Method in brief: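 Live cells carried four stains from seeding: Hoechst33342, BioTracker Green Microtubule Cytoskeleton Dye, MitoTracker Red and Annexin V Alexa Fluor 680. They were imaged on a CQ1 microscope at 37°C and 5% CO2 after compound addition. Using CellPathfinder machine-learning gating, cells were split into Hoechst high-intensity objects or normal cells, normal cells into healthy, pyknosed or fragmented nuclei, and pyknosed cells into mitotic or apoptotic; tubulin, mitochondrial-mass and membrane-permeability phenotypes are per cents of healthy-nucleus cells.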

[1] = 12 h, 1 µM, compound concentration 1 uM, replicate 1
[2] = 12 h, 1 µM, compound concentration 1 uM, replicate 2
[3] = 12 h, 10 µM, compound concentration 10 uM, replicate 1
[4] = 12 h, 10 µM, compound concentration 10 uM, replicate 2
[5] = 24 h, 1 µM, compound concentration 1 uM, replicate 1
[6] = 24 h, 1 µM, compound concentration 1 uM, replicate 2
[7] = 24 h, 10 µM, compound concentration 10 uM, replicate 1
[8] = 24 h, 10 µM, compound concentration 10 uM, replicate 2
[9] = 48 h, 1 µM, compound concentration 1 uM, replicate 1
[10] = 48 h, 1 µM, compound concentration 1 uM, replicate 2
[11] = 48 h, 10 µM, compound concentration 10 uM, replicate 1
[12] = 48 h, 10 µM, compound concentration 10 uM, replicate 2

What does the source list for `CN(C)C(=O)/C(C#N)=C/c1ccc(-c2nc3cnc4[nH]ccc4c3n2C2CCCCC2)o1`?
Population Apoptotic (%) [1]: 60%; Population Fragmented Nuclei (%) [1]: 17%; Population Healthy Nuclei (%) [1]: 69%; Population Hoechst High Intensity Objects (%) [1]: 8%; Population Membrane Permeable-Phenotype (%) [1]: 5%; Population Mitochondria Different-Phenotype (%) [1]: 14%; Population Mitotic Cells (%) [1]: 40%; Population Normal (%) [1]: 91%; Population Pyknosed Nuclei (%) [1]: 13%; Population Tubulin-Different-Phenotype (%) [1]: 8%; Total Cell Count [1]: 122; Population Apoptotic (%) [2]: 57%; Population Fragmented Nuclei (%) [2]: 4%; Population Healthy Nuclei (%) [2]: 87%; Population Hoechst High Intensity Objects (%) [2]: 2%; Population Membrane Permeable-Phenotype (%) [2]: 2%; Population Mitochondria Different-Phenotype (%) [2]: 6%; Population Mitotic Cells (%) [2]: 42%; Population Normal (%) [2]: 97%; Population Pyknosed Nuclei (%) [2]: 7%; Population Tubulin-Different-Phenotype (%) [2]: 24%; Total Cell Count [2]: 75; Population Apoptotic (%) [3]: 19%; Population Fragmented Nuclei (%) [3]: 17%; Population Healthy Nuclei (%) [3]: 56%; Population Hoechst High Intensity Objects (%) [3]: 49%; Population Membrane Permeable-Phenotype (%) [3]: 12%; Population Mitochondria Different-Phenotype (%) [3]: 55%; Population Mitotic Cells (%) [3]: 80%; Population Normal (%) [3]: 50%; Population Pyknosed Nuclei (%) [3]: 25%; Population Tubulin-Different-Phenotype (%) [3]: 75%; Total Cell Count [3]: 167; Population Apoptotic (%) [4]: 18%; Population Fragmented Nuclei (%) [4]: 20%; Population Healthy Nuclei (%) [4]: 62%; Population Hoechst High Intensity Objects (%) [4]: 54%; Population Membrane Permeable-Phenotype (%) [4]: 13%; Population Mitochondria Different-Phenotype (%) [4]: 63%; Population Mitotic Cells (%) [4]: 81%; Population Normal (%) [4]: 45%; Population Pyknosed Nuclei (%) [4]: 17%; Population Tubulin-Different-Phenotype (%) [4]: 70%; Total Cell Count [4]: 91; Population Apoptotic (%) [5]: 75%; Population Fragmented Nuclei (%) [5]: 12%; Population Healthy Nuclei (%) [5]: 79%; Population Hoechst High Intensity Objects (%) [5]: 5%; Population Membrane Permeable-Phenotype (%) [5]: 4%; Population Mitochondria Different-Phenotype (%) [5]: 8%; Population Mitotic Cells (%) [5]: 25%; Population Normal (%) [5]: 94%; Population Pyknosed Nuclei (%) [5]: 8%; Population Tubulin-Different-Phenotype (%) [5]: 6%; Total Cell Count [5]: 133; Population Apoptotic (%) [6]: 54%; Population Fragmented Nuclei (%) [6]: 5%; Population Healthy Nuclei (%) [6]: 84%; Population Hoechst High Intensity Objects (%) [6]: 4%; Population Membrane Permeable-Phenotype (%) [6]: 2%; Population Mitochondria Different-Phenotype (%) [6]: 10%; Population Mitotic Cells (%) [6]: 45%; Population Normal (%) [6]: 95%; Population Pyknosed Nuclei (%) [6]: 9%; Population Tubulin-Different-Phenotype (%) [6]: 36%; Total Cell Count [6]: 81; Population Apoptotic (%) [7]: 34%; Population Fragmented Nuclei (%) [7]: 17%; Population Healthy Nuclei (%) [7]: 56%; Population Hoechst High Intensity Objects (%) [7]: 44%; Population Membrane Permeable-Phenotype (%) [7]: 15%; Population Mitochondria Different-Phenotype (%) [7]: 45%; Population Mitotic Cells (%) [7]: 65%; Population Normal (%) [7]: 55%; Population Pyknosed Nuclei (%) [7]: 25%; Population Tubulin-Different-Phenotype (%) [7]: 55%; Total Cell Count [7]: 196; Population Apoptotic (%) [8]: 44%; Population Fragmented Nuclei (%) [8]: 28%; Population Healthy Nuclei (%) [8]: 53%; Population Hoechst High Intensity Objects (%) [8]: 54%; Population Membrane Permeable-Phenotype (%) [8]: 12%; Population Mitochondria Different-Phenotype (%) [8]: 49%; Population Mitotic Cells (%) [8]: 55%; Population Normal (%) [8]: 45%; Population Pyknosed Nuclei (%) [8]: 17%; Population Tubulin-Different-Phenotype (%) [8]: 45%; Total Cell Count [8]: 125; Population Apoptotic (%) [9]: 55%; Population Fragmented Nuclei (%) [9]: 8%; Population Healthy Nuclei (%) [9]: 85%; Population Hoechst High Intensity Objects (%) [9]: 0%; Population Membrane Permeable-Phenotype (%) [9]: 3%; Population Mitochondria Different-Phenotype (%) [9]: 7%; Population Mitotic Cells (%) [9]: 44%; Population Normal (%) [9]: 99%; Population Pyknosed Nuclei (%) [9]: 6%; Population Tubulin-Different-Phenotype (%) [9]: 10%; Total Cell Count [9]: 179; Population Apoptotic (%) [10]: 30%; Population Fragmented Nuclei (%) [10]: 4%; Population Healthy Nuclei (%) [10]: 90%; Population Hoechst High Intensity Objects (%) [10]: 1%; Population Membrane Permeable-Phenotype (%) [10]: 1%; Population Mitochondria Different-Phenotype (%) [10]: 15%; Population Mitotic Cells (%) [10]: 70%; Population Normal (%) [10]: 98%; Population Pyknosed Nuclei (%) [10]: 5%; Population Tubulin-Different-Phenotype (%) [10]: 43%; Total Cell Count [10]: 104; Population Apoptotic (%) [11]: 39%; Population Fragmented Nuclei (%) [11]: 26%; Population Healthy Nuclei (%) [11]: 47%; Population Hoechst High Intensity Objects (%) [11]: 44%; Population Membrane Permeable-Phenotype (%) [11]: 23%; Population Mitochondria Different-Phenotype (%) [11]: 18%; Population Mitotic Cells (%) [11]: 60%; Population Normal (%) [11]: 55%; Population Pyknosed Nuclei (%) [11]: 25%; Population Tubulin-Different-Phenotype (%) [11]: 36%; Total Cell Count [11]: 279; Population Apoptotic (%) [12]: 63%; Population Fragmented Nuclei (%) [12]: 34%; Population Healthy Nuclei (%) [12]: 49%; Population Hoechst High Intensity Objects (%) [12]: 48%; Population Membrane Permeable-Phenotype (%) [12]: 27%; Population Mitochondria Different-Phenotype (%) [12]: 27%; Population Mitotic Cells (%) [12]: 36%; Population Normal (%) [12]: 51%; Population Pyknosed Nuclei (%) [12]: 16%; Population Tubulin-Different-Phenotype (%) [12]: 31%; Total Cell Count [12]: 172
